Measured values: ChEMBL document CHEMBL1122190, “Mammary tumor inhibiting effect of 3,3'-diacetoxy-alpha, beta-dialkylstilbenes and of related stilbene oxides” (1982)

How the values were obtained:
Rattus norvegicus [1] = experiment: Percent unchanged DMBA-induced hormone-dependent mammary carcinoma in rats at 1.0 mg/kg/day; assay type: functional
Method in brief: (§1)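 Female Sprague-Dawley rats received a single 20 mg DMBA dose by gastric intubation at 50 days of age. About 4 weeks later, rats bearing at least one tumor >140 mm² were grouped in tens. Compounds in olive oil were given sc 6 times a week for 28 days. Tumor area (length × width) was measured twice weekly.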

Rattus norvegicus [2] = experiment: Percent partial remission of DMBA-induced hormone-dependent mammary carcinoma in rats at 1.0 mg/kg/day; assay type: functional; method in brief: as §1
Rattus norvegicus [3] = experiment: Percent remission of DMBA-induced hormone-dependent mammary carcinoma in rats at 2.0 mg/kg/day; assay type: functional; method in brief: as §1
Mus musculus [4] = experiment: Effect on estrogen and progesterone receptors positive hormone-dependent postmenopausal human mammary carcinoma tumor growth in nude mice at 2.0 mg/kg/day; assay type: functional
Method in brief: (§2)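 Nude mice carried serially transplanted hormone-dependent human mammary carcinoma. Compounds in olive oil were given sc 6 times a week for 4-5 weeks. Two tumor diameters were measured weekly, and size at treatment start was set as 1. Tumor size was averaged after 5 weeks of therapy.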

Rattus norvegicus [5] = experiment: Effect on DMBA-induced hormone-dependent mammary carcinoma tumor growth in rats at 4.0 mg/kg/day (initial tumor number); assay type: functional; method in brief: as §1
[6] = target: T1, Estrogen receptor (Mus musculus) (UniProt O08537+P19785); experiment: Antiuterotrophic activity in mice at 50 ug dose; assay type: functional
Method in brief: (§3)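 Dorfman uterine weight test in immature female NMRI mice, ten per group, 20 days old and 10-12 g at start. Compounds were given in olive oil sc once daily for 3 days. Mice were killed 24 h after the last injection, and uteri were removed, dried at 100 °C for 24 h and weighed.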

Rattus norvegicus [7] = experiment: Effect on DMBA-induced hormone-dependent mammary carcinoma tumor growth in rats at 1.0 mg/kg/day; assay type: functional; method in brief: as §1
Rattus norvegicus [8] = experiment: Percent unchanged DMBA-induced hormone-dependent mammary carcinoma in rats at 4.0 mg/kg/day; assay type: functional; method in brief: as §1
[9] = target: T1, Estrogen receptor (Mus musculus); experiment: Percent inhibition of estrone-stimulated uterine growth in immature mouse at 2.5 ug dose; assay type: functional; method in brief: as §3
Rattus norvegicus [10] = experiment: Effect on DMBA-induced hormone-dependent mammary carcinoma tumor number in rats at 1.0 mg/kg/day; assay type: functional; method in brief: as §1
Rattus norvegicus [11] = experiment: Percent partial remission of DMBA-induced hormone-dependent mammary carcinoma in rats at 4.0 mg/kg/day; assay type: functional; method in brief: as §1
[12] = target: T1, Estrogen receptor (Mus musculus); experiment: Percent inhibition of estrone-stimulated uterine growth in immature mouse at 5 ug dose; assay type: functional; method in brief: as §3
Rattus norvegicus [13] = experiment: Effect on DMBA-induced hormone-dependent mammary carcinoma tumor growth in rats at 2.0 mg/kg/day (number of tumors at test beginning)
[14] = target: T1, Estrogen receptor (Mus musculus); experiment: Percent inhibition of estrone-stimulated uterine growth in immature mouse at 25 ug dose; assay type: functional; method in brief: as §3
Rattus norvegicus [15] = experiment: Percent progression of DMBA-induced hormone-dependent mammary carcinoma in rats at 2.0 mg/kg/day; assay type: functional; method in brief: as §1
Rattus norvegicus [16] = experiment: Percent partial remission of DMBA-induced hormone-dependent mammary carcinoma in rats at 2.0 mg/kg/day; assay type: functional; method in brief: as §1
[17] = target: T1, Estrogen receptor (Mus musculus); experiment: Percent inhibition of estrone-stimulated uterine growth in immature mouse at 50 ug dose; assay type: functional; method in brief: as §3
Rattus norvegicus [18] = experiment: Percent remission of DMBA-induced hormone-dependent mammary carcinoma in rats at 4.0 mg/kg/day; assay type: functional; method in brief: as §1
[19] = target: T1, Estrogen receptor (Mus musculus); experiment: Antiuterotrophic activity in mice at 2.5 ug dose; assay type: functional; method in brief: as §3
Rattus norvegicus [20] = experiment: Percent remission of DMBA-induced hormone-dependent mammary carcinoma in rats at 1.0 mg/kg/day; assay type: functional; method in brief: as §1
Rattus norvegicus [21] = experiment: Effect on DMBA-induced hormone-dependent mammary carcinoma tumor growth in rats at 4.0 mg/kg/day; assay type: functional; method in brief: as §1
[22] = test system: Estrogen receptor (Bos taurus); experiment: In vitro relative binding affinity for Estrogen receptor compared to [3H]estradiol
Mus musculus [23] = experiment: Effect on estrogen and progesterone receptors positive hormone-dependent postmenopausal human mammary carcinoma tumor growth in nude mice at 1.0 mg/kg/day dose; assay type: functional; method in brief: as §2
Rattus norvegicus [24] = experiment: Effect on DMBA-induced hormone-dependent mammary carcinoma tumor number in rats at 4.0 mg/kg/day; assay type: functional; method in brief: as §1
Rattus norvegicus [25] = experiment: Percent progression of DMBA-induced hormone-dependent mammary carcinoma in rats at 4.0 mg/kg/day; assay type: functional; method in brief: as §1
Rattus norvegicus [26] = experiment: Effect on DMBA-induced hormone-dependent mammary carcinoma tumor growth in rats at 2.0 mg/kg/day; assay type: functional; method in brief: as §1
[27] = target: T1, Estrogen receptor (Mus musculus); experiment: Antiuterotrophic activity in mice at 25 ug dose; assay type: functional; method in brief: as §3
Rattus norvegicus [28] = experiment: Percent progression of DMBA-induced hormone-dependent mammary carcinoma in rats at 1.0 mg/kg/day; assay type: functional; method in brief: as §1
Rattus norvegicus [29] = experiment: Effect on DMBA-induced hormone-dependent mammary carcinoma tumor number in rats at 2.0 mg/kg/day; assay type: functional; method in brief: as §1
Rattus norvegicus [30] = experiment: Percent unchanged DMBA-induced hormone-dependent mammary carcinoma in rats at 2.0 mg/kg/day; assay type: functional; method in brief: as §1
Rattus norvegicus [31] = experiment: Effect on DMBA-induced hormone-dependent mammary carcinoma tumor growth in rats at 1.0 mg/kg/day (initial tumor number); assay type: functional; method in brief: as §1
[32] = target: T1, Estrogen receptor (Mus musculus); experiment: Antiuterotrophic activity in mice at 5 ug dose; assay type: functional; method in brief: as §3
Mus musculus [33] = experiment: Effect on estrogen and progesterone receptors positive hormone-dependent postmenopausal human mammary carcinoma tumor growth in nude mice at 2.6 mg/kg/day; assay type: functional; method in brief: as §2
[34] = target: T1, Estrogen receptor (Mus musculus); experiment: Uterotrophic activity in mice at 100 ug dose; assay type: functional, tissue-based; settings: Uterus; method in brief: as §3
[35] = target: T1, Estrogen receptor (Mus musculus); experiment: Uterotrophic activity in mice at 50 ug dose; assay type: functional, tissue-based; settings: Uterus
Method in brief: (§4)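 Dorfman uterine weight test in immature female NMRI mice (20 days old at start, 10-12 g; ten per group). Compound given sc daily in olive oil for 3 days. Animals killed 24 h after last injection; uteri removed, dried at 100 °C for 24 h and weighed.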

[36] = target: T1, Estrogen receptor (Mus musculus); experiment: Uterotrophic activity in mice at 10 ug dose; assay type: functional, tissue-based; settings: Uterus; method in brief: as §3
[37] = target: T1, Estrogen receptor (Mus musculus); experiment: Uterotrophic activity in mice at 1 ug dose; assay type: functional, tissue-based; settings: Uterus; method in brief: as §3
[38] = target: T1, Estrogen receptor (Mus musculus); experiment: Uterotrophic activity in mice at 500 ug dose; assay type: functional, tissue-based; settings: Uterus; method in brief: as §4
Rattus norvegicus [39] = experiment: Percent partial remission of DMBA-induced hormone-dependent mammary carcinoma in rats at 0.5 mg/kg/day; assay type: functional; method in brief: as §1
[40] = target: T1, Estrogen receptor (Mus musculus); experiment: Percent inhibition of estrone-stimulated uterine growth in immature mouse at 100 ug dose; assay type: functional; method in brief: as §3
Rattus norvegicus [41] = experiment: Effect on DMBA-induced hormone-dependent mammary carcinoma tumor number in rats at 0.5 mg/kg/day; assay type: functional; method in brief: as §1
Rattus norvegicus [42] = experiment: Effect on DMBA-induced hormone-dependent mammary carcinoma tumor growth in rats at 0.5 mg/kg/day (initial tumor number); assay type: functional; method in brief: as §1
[43] = target: T1, Estrogen receptor (Mus musculus); experiment: Uterotrophic activity in mice at 800 ug dose; assay type: functional, tissue-based; settings: Uterus; method in brief: as §4
[44] = target: T1, Estrogen receptor (Mus musculus); experiment: Uterotrophic activity in mice at 8 ug dose; assay type: functional, tissue-based; settings: Uterus; method in brief: as §4
Rattus norvegicus [45] = experiment: Effect on DMBA-induced hormone-dependent mammary carcinoma tumor growth in rats at 0.5 mg/kg/day; assay type: functional; method in brief: as §1
Rattus norvegicus [46] = experiment: Percent unchanged DMBA-induced hormone-dependent mammary carcinoma in rats at 0.5 mg/kg/day; assay type: functional; method in brief: as §1
[47] = target: T1, Estrogen receptor (Mus musculus); experiment: Antiuterotrophic activity in mice at 100 ug dose; assay type: functional; method in brief: as §3
Rattus norvegicus [48] = experiment: Percent remission of DMBA-induced hormone-dependent mammary carcinoma in rats at 0.5 mg/kg/day; assay type: functional; method in brief: as §1
Rattus norvegicus [49] = experiment: Percent progression of DMBA-induced hormone-dependent mammary carcinoma in rats at 0.5 mg/kg/day (Percent of tumors with progression); assay type: functional; method in brief: as §1
[50] = target: T1, Estrogen receptor (Mus musculus); experiment: Uterotrophic activity in mice at 80 ug dose; assay type: functional, tissue-based; settings: Uterus; method in brief: as §4
Mus musculus [51] = experiment: Effect on estrogen and progesterone receptors positive hormone-dependent postmenopausal human mammary carcinoma tumor growth in nude mice at 2.4 mg/kg/day; assay type: functional; method in brief: as §2

T1 sequence (O08537 whole entry, looked up): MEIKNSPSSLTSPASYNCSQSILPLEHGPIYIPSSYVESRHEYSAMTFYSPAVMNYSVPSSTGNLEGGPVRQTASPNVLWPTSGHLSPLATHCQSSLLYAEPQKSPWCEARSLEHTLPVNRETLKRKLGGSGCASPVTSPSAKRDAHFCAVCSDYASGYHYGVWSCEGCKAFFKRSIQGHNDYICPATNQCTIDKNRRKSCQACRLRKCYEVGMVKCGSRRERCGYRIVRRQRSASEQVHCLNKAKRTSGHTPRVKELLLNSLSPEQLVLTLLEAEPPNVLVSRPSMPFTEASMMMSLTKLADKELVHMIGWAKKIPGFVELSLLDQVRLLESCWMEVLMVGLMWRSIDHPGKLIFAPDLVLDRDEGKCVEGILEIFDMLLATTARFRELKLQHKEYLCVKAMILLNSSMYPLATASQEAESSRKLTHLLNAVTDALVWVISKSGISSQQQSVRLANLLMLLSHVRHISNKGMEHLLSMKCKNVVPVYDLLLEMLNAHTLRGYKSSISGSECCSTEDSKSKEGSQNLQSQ
T1 sequence (P19785 whole entry, looked up): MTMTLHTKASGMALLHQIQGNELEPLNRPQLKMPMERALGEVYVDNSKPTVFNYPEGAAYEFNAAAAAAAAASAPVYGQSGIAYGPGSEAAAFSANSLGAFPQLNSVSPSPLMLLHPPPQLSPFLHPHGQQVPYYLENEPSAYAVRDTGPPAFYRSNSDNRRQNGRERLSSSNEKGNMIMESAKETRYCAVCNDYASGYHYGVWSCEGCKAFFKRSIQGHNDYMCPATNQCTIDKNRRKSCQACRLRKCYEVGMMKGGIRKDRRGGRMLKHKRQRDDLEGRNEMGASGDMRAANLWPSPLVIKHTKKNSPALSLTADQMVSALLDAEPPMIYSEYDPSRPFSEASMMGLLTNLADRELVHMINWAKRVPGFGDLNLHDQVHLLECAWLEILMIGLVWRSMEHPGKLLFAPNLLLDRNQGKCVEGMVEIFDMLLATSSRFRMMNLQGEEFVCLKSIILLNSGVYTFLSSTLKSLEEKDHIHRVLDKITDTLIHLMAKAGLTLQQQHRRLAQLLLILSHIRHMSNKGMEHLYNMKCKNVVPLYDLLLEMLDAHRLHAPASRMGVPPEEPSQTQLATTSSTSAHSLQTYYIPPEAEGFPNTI

Compound	Effect [6]	inhibition [12]	inhibition [17]	RBA [22]	Effect [32]	Tumors (Rattus norvegicus [1])	Tumors (Rattus norvegicus [2])	Tumor size (Mus musculus [4])	No. of tumors (Rattus norvegicus [5])	Tumors (Rattus norvegicus [8])	No. of tumors (Rattus norvegicus [10])	Tumors (Rattus norvegicus [11])	Tumors (Rattus norvegicus [18])	Tumors (Rattus norvegicus [20])	Change (Rattus norvegicus [21])	Tumor size (Mus musculus [23])	No. of tumors (Rattus norvegicus [24])	Tumors (Rattus norvegicus [25])	Tumors (Rattus norvegicus [28])	No. of tumors (Rattus norvegicus [31])	other results
CC/C(=C(/CC)c1cccc(O)c1)c1cccc(O)c1	29.1	48%	45.1%	3.2%	28.1	38%	23%	1.76	37	32%	34	22%	27%	15%	-26%	2.78	17	19%	24%	32	Tumors (Rattus norvegicus [3]): 25%; Tumors (Rattus norvegicus [7]): 40%; inhibition [9]: 18.7%; Number of tumors at test beginning (Rattus norvegicus [13]): 32; inhibition [14]: 42.8%; Tumors (Rattus norvegicus [15]): 17%; Tumors (Rattus norvegicus [16]): 26%; Effect [19]: 38.3; Change (Rattus norvegicus [26]): 2%; Effect [27]: 29.9; No. of tumors (Rattus norvegicus [29]): 21; Tumors (Rattus norvegicus [30]): 32%
CCC1(c2cccc(O)c2)OC1(CC)c1cccc(O)c1 (configuration not stated)	33	52.5%	34.3%	5.4%	27.6	0%	13%	1.85	29	12%	10	12%	61%	76%	-16%	2.9	4	15%	10%	31	Tumors (Rattus norvegicus [39]): 13%; inhibition [40]: 2.7%; Change (Rattus norvegicus [7]): -52%; No. of tumors (Rattus norvegicus [41]): 18; No. of tumors (Rattus norvegicus [42]): 27; Effect [43]: 43.6; Effect [44]: 29.4; Change (Rattus norvegicus [45]): 18%; Tumors (Rattus norvegicus [46]): 5%; Effect [47]: 42.2; Tumors (Rattus norvegicus [48]): 69%; Tumors (Rattus norvegicus [49]): 13%; Effect [50]: 33

Now from value to compound, other results behind:

Effect [6]	inhibition [12]	inhibition [17]	RBA [22]	Effect [32]	Compound	Tumors (Rattus norvegicus [1])	Tumors (Rattus norvegicus [2])	Tumor size (Mus musculus [4])	No. of tumors (Rattus norvegicus [5])	Tumors (Rattus norvegicus [8])	No. of tumors (Rattus norvegicus [10])	Tumors (Rattus norvegicus [11])	Tumors (Rattus norvegicus [18])	Tumors (Rattus norvegicus [20])	Change (Rattus norvegicus [21])	Tumor size (Mus musculus [23])	No. of tumors (Rattus norvegicus [24])	Tumors (Rattus norvegicus [25])	Tumors (Rattus norvegicus [28])	No. of tumors (Rattus norvegicus [31])	other results
			2.2%		CC/C(=C(/CC)c1cccc(OC(C)=O)c1)c1cccc(OC(C)=O)c1																Tumor size (Mus musculus [33]): 2.3; Effect [34]: 32.7; Effect [35]: 27.4; Effect [36]: 24.3; Effect [37]: 15.9; Effect [38]: 42
			0.4%		CC(=O)Oc1cccc(/C(C)=C(\C)c2cccc(OC(C)=O)c2)c1																Tumor size (Mus musculus [51]): 3.42
36.4	33.5%	22.6%	4.2%	33.2	CCC1(c2cccc(OC(C)=O)c2)OC1(CC)c1cccc(OC(C)=O)c1 (configuration not stated)																inhibition [40]: 0%; Tumor size (Mus musculus [33]): 2.38; Effect [34]: 36.2; Effect [47]: 43.7; Effect [35]: 33.4; Effect [36]: 30.3; Effect [37]: 22.2; Effect [38]: 38.6
